Measurements pooled from the literature.
Lines come from different studies, so protocols differ.
Target: Calcium/calmodulin-dependent protein kinase kinase 2 (CAMKK2, Homo sapiens, UniProt Q96RR4)

SMILES	test	conditions	measurement	result
CCCCC(=O)Nc1ccc(-c2ccc3ncn(CCC)c(=O)c3c2)cn1	binding, competition with immobilised ligand	0.5 µM	remaining binding	100%
Cc1ccc(NC(=O)c2ccnc(C(F)(F)F)c2)cc1-c1cc(OCCO)nc(N2CCOCC2)c1	binding	1 µM	remaining binding	98%
C1=C/COCc2cc(ccc2OCCN2CCCC2)Nc2nccc(n2)-c2cccc(c2)COC/1	binding	0.1 µM	remaining binding	68%
COc1ccc2[nH]c3c4[nH]c5ccc(OC)cc5c4c4c(c3c2c1)C(=O)NC4=O	binding	1 µM	remaining binding	74%
C=CC(=O)N1CCC([C@@H]2CCNc3c(C(N)=O)c(-c4ccc(Oc5ccccc5)cc4)nn32)CC1	enzyme activity, inhibitor	1 µM	inhibition	12%
Cc1cc(O)c(-c2ccc([C@@H](C)CN(C)C)cc2)c2c1[nH]c(=O)c1sccc12	enzyme activity, inhibitor	0.1 µM	inhibition	6.79%
C#Cc1cc(-c2cc(Nc3nc(N[C@@H](C)c4ccc(F)cn4)ncc3Cl)n[nH]2)ccc1C=O	enzyme activity, inhibitor	0.2 µM	inhibition	57.9%
C=CC(=O)N1CCC[C@@H](n2nc(-c3ccc(Oc4ccccc4)cc3)c3c(N)ncnc32)C1	enzyme activity, inhibitor	1 µM	inhibition	4%
